In PubChem BioAssay AID463073 (The Scripps Research Institute Molecular Screening Center, 2010):
In all, about 2,000 compounds went through this assay and about 10 (0.5%) were called active. This is one part of a sample in which actives are shown more often than they occur. A number with no mark means an inactive call.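 How the source made its calls: active means inhibition above 30%; inactive means the rest.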 Residues, ends and D or L forms follow the SMILES beside them. *: point of attachment. Boc = CC(C)(C)OC(=O)*

Target: Protein-arginine deiminase type-4 (Homo sapiens) (UniProt Q9UM07)
Sequence (Q9UM07 whole entry, looked up): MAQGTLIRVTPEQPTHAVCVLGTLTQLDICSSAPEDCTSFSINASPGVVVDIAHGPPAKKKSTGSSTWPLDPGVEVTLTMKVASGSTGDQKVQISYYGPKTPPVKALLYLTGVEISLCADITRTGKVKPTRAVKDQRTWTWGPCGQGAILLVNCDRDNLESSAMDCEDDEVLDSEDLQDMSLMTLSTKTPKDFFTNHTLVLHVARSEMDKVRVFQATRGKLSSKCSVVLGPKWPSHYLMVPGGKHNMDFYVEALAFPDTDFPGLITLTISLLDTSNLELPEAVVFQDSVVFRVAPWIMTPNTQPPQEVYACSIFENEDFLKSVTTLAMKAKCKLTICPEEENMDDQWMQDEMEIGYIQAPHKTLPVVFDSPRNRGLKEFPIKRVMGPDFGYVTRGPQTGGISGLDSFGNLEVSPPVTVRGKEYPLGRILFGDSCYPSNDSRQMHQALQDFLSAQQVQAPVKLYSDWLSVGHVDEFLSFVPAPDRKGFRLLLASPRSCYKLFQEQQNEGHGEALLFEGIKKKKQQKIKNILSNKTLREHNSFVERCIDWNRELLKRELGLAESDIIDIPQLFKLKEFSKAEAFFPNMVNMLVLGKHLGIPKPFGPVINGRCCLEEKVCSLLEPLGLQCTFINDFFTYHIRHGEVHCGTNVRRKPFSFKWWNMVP
Test: human PAD4 inhibitors, primary screen, biochemical, fluorescence polarization (AID 463073);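 further: 0% = PAD4 with DMSO and 100% = wells lacking PAD4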
Settings: recombinant PAD4, RFA probe fluorescence polarization; at 5 µM; active compounds read high
In short: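 Material – recombinant PAD4 · Amount – PAD4 at 2 µM in dispensed buffer, before additions · Medium – Ca2+-containing HEPES pH 7.6, TCEP · Doses – one dose, 5 µM final · Schedule – 30 min 25 °C preincubation, 5 h 37 °C labeling · Measured by – FP, ex 525 nm, em 598 nm · Benchmarks – wells lacking PAD4 as full-inhibition control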

Row | Compound | inhibition
1 | CCN1CCn2c3c(c4cc(Cl)ccc42)CCCC31 (stereo unspecified) | 0.84%
2 | COC(=O)c1[nH]c2ccc(C)cc2c1NC(=O)CN1CCc2cc(OC)c(OC)cc2C1 | 0.78%
3 | COc1ccc2c(C=O)cn(C)c2c1 | -2.41%
4 | Cc1ccc(SCC(=O)Nc2nccs2)cc1 | -3.72%
5 | O=C(O)CCSCCC(=O)O | -2.7%
6 | CC1(C)Cc2ccccc2C(C(Cc2ccccc2)C(N)=O)=N1 (stereo unspecified) | 1.19%
7 | Cc1[nH]c2ccccc2c1C(=O)CN1CCCC1 | -1.81%
8 | COC(=O)C1=C(C)N(C)C(=S)NC1c1ccc(Cl)cc1 (stereo unspecified) | 0.42%
9 | CC(OC(=O)c1cc(=O)[nH]c2ccccc12)C(=O)c1ccccc1 (stereo unspecified) | -0.79%
10 | COc1ccc(C(CC(=O)N2CCOCC2)C(C)C)cc1 (stereo unspecified) | 4.61%
11 | Cn1c2c(c(=O)[nH]c1=O)C(c1ccc(O)cc1)C1=C(N2)c2ccccc2C1=O (stereo unspecified) | 4.81%
12 | COc1ccc(C(=O)Nc2nc3ccccc3c(=O)[nH]2)cc1 | 0.21%
13 | COc1ccc(NC(=S)N2CCN(CCN3C(=O)c4cccc5cccc(c45)C3=O)CC2)cc1 | 2.54%
14 | COc1ccc(NC(=O)CC2C(=O)N(C)C(=S)N2Cc2ccncc2)cc1 (stereo unspecified) | -3.53%
15 | CCOc1ncnc2c1[nH]c1ccccc12 | 1.88%
16 | COc1cc(C2Nc3ccccc3NC3=C2C(=O)CC(c2ccc(OC)c(OC)c2)C3)ccc1O (stereo unspecified) | -5.4%
17 | COc1ccc(CCNC(=O)CC(c2ccccc2)c2cccc(C)c2O)cc1OC (stereo unspecified) | 1.59%
18 | COc1ccc(C2C3C(C)=NN=C3CC(C)(O)C2C(C)=O)cc1 (stereo unspecified) | -7.27%
19 | Cc1cccc(OCC(=O)Nc2ccc(C(=O)NCC(C)C)cc2)c1 | 0.21%
20 | Cc1cccc(C)c1NS(=O)(=O)c1ccc(NC(=O)c2ccc(Cl)c([N+](=O)[O-])c2)cc1 | 5.98%
21 | O=C1OC(c2ccccc2)=C/C1=C/c1cccs1 | -2.45%
22 | COc1cc(SC)ccc1C(=O)NC(C)C | -4.36%
23 | COc1ccc(C(=O)/C=C/c2cc(C(=O)O)cc3c2OCOC3)c(O)c1 | 3%

Row | Compound | inhibition
24 | Cc1ccc(S(=O)(=O)N[C@@H](Cc2ccccc2)C(=O)CCl)cc1 | 39.7% (active)
25 | CCOc1ccc(N2C(=O)CC(NCCNc3ccc([N+](=O)[O-])cn3)C2=O)cc1 (stereo unspecified) | 9.78%
26 | Cc1cc(OC(=O)CNC(=O)OC(C)(C)C)c2c(C)cc(=O)oc2c1 | 22.1%
27 | CC(C)OC(=O)C1C(=O)CC(C)(O)C(C(=O)OC(C)C)C1c1cccc(O)c1 (stereo unspecified) | 2.73%
28 | Cc1ncc([N+](=O)[O-])n1CCO | -2.21%
29 | Cc1ccsc1/C=C/C1=NCCCN1C | 1.68%
30 | CC(=O)NC1C(OCCOc2ccc(Cl)cc2Cl)OC(COC(C)=O)C(OC(C)=O)C1OC(C)=O (stereo unspecified) | 2.94%
31 | Cc1c(O)c(=O)ccn1C | 4.09%
32 | COc1ccc(NC2=C(Cl)C(=O)N(c3ccccc3)C2=O)c(OC)c1 | 7.44%
33 | OCC(O)CN1CCN(c2ccccc2)CC1 (stereo unspecified) | -2.45%
34 | COc1ccc(C2NC(C(=O)O)Cc3c2[nH]c2ccccc32)cc1CN1CCN(c2ccc(F)cc2)CC1 (stereo unspecified) | 6.02%
35 | CCOc1ccc(N2C(=O)CNC2=S)cc1 | 0.84%
36 | CC12CCC(C(=O)Nc3ccccc3Br)(C/C1=N\O)C2(C)C (stereo unspecified) | 2.8%
37 | O=C(c1ccc(-c2ccccc2)c(F)c1)C1CCCN(C(=O)c2cncs2)C1 (stereo unspecified) | 3.12%
38 | CN(C)CCCNc1ncnc2c1cnn2-c1ccccc1 | -1.45%
39 | C[C@H](NC(=O)Nc1ccccc1F)C(=O)O | 3.34%
40 | COc1cc(OC)c2c(C)c(Cl)c(=O)oc2c1 | 5.74%
41 | CCOC(=O)C1=C(C)N[C@@]2(O)c3ccccc3C(=O)[C@@]12O | 5.29%
42 | CC(=O)C1=C(O)C(=O)OC1c1ccc(C)cc1 (stereo unspecified) | 3.6%
43 | COc1cc(CNCCc2ccccc2F)ccc1OCC(=O)N1CCCCC1 | -1.57%
44 | CC(C)CC(NC(=O)C1CCCN1C(=O)OC(C)(C)C)C(=O)NCC(N)=O (stereo not drawn) (Boc-Pro-Leu-Gly-NH2; configuration not given here) | 0.39%
45 | CC1(CC(=O)Nc2ccccc2)NC(=S)N(c2ccccc2)N1 (stereo unspecified) | 0.19%
46 | Cc1cccc(Oc2coc3cc(OC(=O)c4cncc(Br)c4)ccc3c2=O)c1 | 26.8%

Row | Compound | inhibition
47 | CC(C)CC(NC(=O)c1cccc(Cl)c1)C(=O)O (stereo unspecified) | -0.07%
48 | COC(=O)C1[C@H]2C(=O)N(Cc3cccs3)C[C@]23C=C[C@H]1O3 (stereo partly specified) | 2.54%
49 | CCOc1cccc(N2C(=O)CC(N(CCc3ccc(OC)c(OC)c3)C(=O)CC)C2=O)c1 (stereo unspecified) | 4.11%
50 | CSCCC(NC(=O)OC(C)(C)C)C(=O)Oc1ccc2c(=O)c(-c3ccc4c(c3)OCCO4)coc2c1 (stereo unspecified) | 14.1%
51 | COc1ccc(C(C)=O)c2c1OCCO2 | 6.78%
52 | COC(=O)c1ccc2c(c1)C(=O)/C(=C/c1ccc(O)cc1)O2 | 2.19%
53 | CCOc1cc2c3c(c1)C(C)=CC(C)(C)N3C(=O)C2=O | -0.07%
54 | COc1ccc(CNC(=O)c2c(O)c3cccc4c3n(c2=O)CCC4)cc1 | 4.58%
55 | CN(C)C(=O)C12CCC(C)(c3nc4ccccc4nc31)C2(C)C (stereo unspecified) | 3.6%
56 | CC(=O)[C@@]1(O)CC[C@H]2[C@@H]3CCC4=CC(=O)CC[C@]4(C)[C@H]3[C@@H](O)C[C@@]21C | -0.33%
57 | CC(C)Cc1cc(C(=O)N2CCC(N3CCC(C(=O)N4CCCC4)CC3)CC2)n[nH]1 | 1.19%
58 | C/C=C(/C(=C/C)c1ccc(O)cc1)c1ccc(O)cc1 | 0.21%
59 | COc1cc(NC(=S)NN2CCN(C)CC2)cc(OC)c1OC | -5.47%
60 | COc1ccc(C2(CCN=Cc3ccc(N(C)C)cc3)CCOC(C)(C)C2)cc1 (stereo unspecified) | 4.88%
61 | O=C(NCc1ccc2c(c1)OCO2)c1ccc2c(c1)OCCO2 | 2.19%
62 | COc1ccc(CC(=O)NCC2(c3ccc(OC)c(OC)c3)CCOCC2)cc1 | 2.08%
63 | CC(=O)Oc1ccc(C2OC(=O)c3ccccc3N2C(C)=O)cc1 (stereo unspecified) | 4.61%
64 | CCOC(=O)c1cccc(C(=O)OCC)n1 | -2.55%
65 | COC1=C(N)C(=O)c2nc(-c3nc(C(=O)O)c(C)c(-c4ccc(OC)c(OC)c4O)c3N)ccc2C1=O | 92.5% (active)
66 | CN1C(=O)C(O)(CC(=O)c2ccccc2O)c2cc(Br)ccc21 (stereo unspecified) | -1.81%
67 | CCOC(=O)C(NC(C)=O)C(O)c1ccc([N+](=O)[O-])cc1 (stereo unspecified) | 3%
68 | CCOC(=O)c1ccc2[nH]c(C)c(CCC(C)=O)c(=O)c2c1 | -4.46%
69 | CNS(=O)(=O)c1ccc(C)cc1 | -0.67%

Row | Compound | inhibition
70 | c1ccc(-c2ccccn2)nc1 | 0.78%
71 | COc1ccc(C2=C(CN(C)C)C(c3ccccc3)c3ccccc3O2)cc1 (stereo unspecified) | -1.24%
72 | O=C(NC(=S)Nc1nc(-c2ccccc2)cs1)c1ccco1 | 4.01%
73 | O=C(CSCc1ccccc1)NCCCN1CCOCC1 | -0.81%
74 | COc1cc2c(cc1OC)C(c1ccccc1)=NCC2 | 3.38%
75 | O=C(CCc1ccccc1)Nc1ccccc1C(F)(F)F | -2.28%
76 | CCn1c(O)c(/C=C2\C=Nc3ccccc32)sc1=O | 6.23%
77 | NS(=O)(=O)c1cc2c(cc1Cl)NC(CSCc1ccccc1)=NS2(=O)=O | 0.58%
78 | CCOC(=O)C1NN=C(C(=O)c2ccccc2)C1c1ccc(Cl)cc1 (stereo unspecified) | 1.88%
79 | Nc1nnc(CSCc2ccc(Cl)cc2Cl)s1 | 3.81%
80 | COc1ccc(OC(C)C(=O)Nc2ccccc2F)cc1 (stereo unspecified) | -0.2%
81 | CC(=O)NC(CC(C)C)C(=O)NC(Cc1ccccc1)C(N)=O (stereo not drawn) (Ac-Leu-Phe-NH2; configuration not given here) | 1.27%
82 | CSc1ccc(CN2CCN(CCC(C)C)C(CCO)C2)cc1 (stereo unspecified) | -2.67%
83 | C/C(=N\NC(=O)c1ccccc1[N+](=O)[O-])c1ccc(Br)s1 | -5.19%
84 | Cc1ccc(S(=O)(=O)NC(C(=O)Oc2ccc3c(C(F)(F)F)cc(=O)oc3c2)c2ccccc2)cc1 (stereo unspecified) | 6.06%
85 | Cc1ccccc1-c1nn(-c2ccc(F)cc2F)cc1CNCCN(C)C | -4.06%
86 | CCCCCCCC(=O)OCC(=O)[C@@]1(O)CC[C@H]2[C@@H]3CCC4=CC(=O)CC[C@]4(C)[C@H]3[C@@H](O)C[C@@]21C | 4.58%
87 | CC(=O)OC1c2c(ccc3ccc(=O)oc23)OC(C)(C)C1OC(=O)CC(C)C (stereo unspecified) | 3.34%
88 | O=C1Cc2ccccc2C(c2ccccc2)N1 (stereo unspecified) | 0.84%
89 | CC(C)CC(=O)Nc1ccc2oc(-c3ccncc3)nc2c1 | 1.75%
90 | Cn1cc(CN2CCC(C(=O)N3CCCCC3)CC2)c(-c2ccccc2F)n1 | 4.74%
91 | CC(=O)OC[C@H]1O[C@@H](Sc2cccc3cccnc23)[C@H](OC(C)=O)[C@@H](OC(C)=O)[C@H]1OC(C)=O | 1.27%
92 | C=C(C)Cn1c(NCCOC)nc2c1c(=O)[nH]c(=O)n2C | 1.67%

Row | Compound | inhibition
93 | N#CCC(N)=C(C#N)C#N | 0.67%
94 | COc1ccc(NS(=O)(=O)c2ccc(N)cc2)nn1 | 0.73%
95 | CCc1ccc2oc(=O)cc(CN3CCC(C)CC3)c2c1 | -1.47%
96 | Cc1nc(C2CC(=O)OC23CCCCC3)cs1 (stereo unspecified) | -0.47%
97 | CC(=O)N1CC23C=CC(CC2CC12CCCCCC2)O3 (stereo unspecified) | 0.84%
98 | CC12CCC(C(=O)NNc3ccccc3)(C(=O)C1=O)C2(C)C (stereo unspecified) | -2.07%
99 | COc1ccc(O)c(C(=O)/C=C/c2cc3ccccc3o2)c1 | 0.93%
100 | COc1ccc(-c2[nH]ncc2CN(C)C(C)c2ccon2)c(OC)c1 (stereo unspecified) | 4.74%
101 | C[N+](C)(C)CCCC(=O)c1ccc2c(c1)OCO2 | 3.91%
102 | O=C(O)c1cnccn1 | 1.59%
103 | CC(C)OC(=O)C1C2C=CC3(CN(CC4CCCO4)C(=O)C13)O2 (stereo unspecified) | 3.74%
104 | CC(C)C[C@H](NC(=O)[C@@H]1Cc2ccccc2CN1C(=O)OC(C)(C)C)C(=O)NCC1CCC(C(=O)O)CC1 (stereo partly specified) | 0.39%
105 | Cc1ccc2c(c1)C1OCCC1C1N2C(=O)C2C(C(=O)O)C3C=CC21O3 (stereo unspecified) | 6.06%
106 | COc1ccc(OC)c(C(=O)c2coc3ccc(O)cc23)c1 | -2.55%
107 | Cc1ccc(CSCC(=O)N2CCCC2)cc1 | 0.78%
108 | COc1cc(=O)n(C)c2ccccc12 | 0.98%
109 | C[C@]12CC[C@@H]3c4ccc(O)cc4[C@@H](O)C[C@H]3[C@@H]1CC[C@@H]2O | 2.58%
110 | O=c1oc2c(CN3CCCCC3)c(O)ccc2c2c1CCCCC2 | -1.21%
111 | NC[C@H]1O[C@H](O[C@H]2[C@H](O)[C@@H](O[C@H]3O[C@H](CO)[C@@H](O)[C@H](N)[C@H]3O)[C@H](N)C[C@@H]2N)[C@H](N)C[C@@H]1O | 0.78%
